Assay results: ChEMBL document CHEMBL1153104, “Synthesis and structural optimization of multiple H-bonding region of diarylalkyl (thio)amides as novel TRPV1 antagonists” (Bioorg Med Chem, 2009)

Target: Transient receptor potential cation channel subfamily V member 1 (Rattus norvegicus, UniProt O35433)
Assay: Antagonist activity at TRPV1 in Sprague-Dawley rat DRG neurons assessed as inhibition of capsaicin-induced [45]Ca2+ uptake
Assay type: functional
Procedure, shortened: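 Neonatal rat DRG neurons from all spinal levels were dissociated with collagenase/trypsin, then grown 3 days on poly-D-ornithine (1500–1700 neurons/well) in DME/F12 with 10% horse serum and C6-conditioned medium, with cytosine arabinoside for the first 2 days. Cells were exposed to ⁴⁵Ca²⁺, 0.5 capsaicin and compound for 10 min at room temperature, lysed in 0.3% SDS, and scintillation-counted. IC50 = 50% reduction of capsaicin response.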

Chain of Transient receptor potential cation channel subfamily V member 1 (O35433 whole entry): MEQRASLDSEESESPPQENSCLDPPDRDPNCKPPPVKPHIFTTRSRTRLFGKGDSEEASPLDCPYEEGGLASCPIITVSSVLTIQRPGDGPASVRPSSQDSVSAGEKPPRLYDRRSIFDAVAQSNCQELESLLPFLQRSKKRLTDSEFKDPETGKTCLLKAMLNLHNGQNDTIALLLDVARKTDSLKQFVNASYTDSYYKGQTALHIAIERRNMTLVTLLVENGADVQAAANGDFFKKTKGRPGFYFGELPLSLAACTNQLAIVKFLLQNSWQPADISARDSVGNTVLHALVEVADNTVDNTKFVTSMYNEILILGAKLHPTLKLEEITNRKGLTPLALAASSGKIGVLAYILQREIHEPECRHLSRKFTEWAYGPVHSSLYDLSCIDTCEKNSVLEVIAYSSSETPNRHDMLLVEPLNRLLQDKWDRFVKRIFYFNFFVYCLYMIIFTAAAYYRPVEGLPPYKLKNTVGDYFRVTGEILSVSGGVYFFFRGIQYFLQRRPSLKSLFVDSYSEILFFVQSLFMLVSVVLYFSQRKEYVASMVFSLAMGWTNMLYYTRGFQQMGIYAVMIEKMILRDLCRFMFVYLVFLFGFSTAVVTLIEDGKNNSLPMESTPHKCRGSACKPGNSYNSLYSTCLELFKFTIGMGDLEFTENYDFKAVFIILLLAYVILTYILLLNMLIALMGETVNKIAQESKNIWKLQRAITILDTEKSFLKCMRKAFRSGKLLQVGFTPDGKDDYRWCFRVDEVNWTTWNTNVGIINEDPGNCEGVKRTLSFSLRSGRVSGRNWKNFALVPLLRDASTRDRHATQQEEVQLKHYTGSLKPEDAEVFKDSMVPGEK

SMILES	IC50
C#Cc1cc(CNC(=S)CCc2ccc(C(C)(C)C)cc2)cc(F)c1NS(C)(=O)=O	75 nM
CC(C)(C)c1ccc(CCC(=S)NCc2ccc(NS(C)(=O)=O)c(C(=O)O)c2)cc1	22600 nM
C=Cc1cc(CNC(=S)CCc2ccc(C(C)(C)C)cc2)cc(F)c1NS(C)(=O)=O	32 nM
CC(C)(C)c1ccc(CCC(=S)NCc2cc(F)c(NS(C)(=O)=O)c(C3CC3)c2)cc1	270 nM
CC(C)(C)c1ccc(CCC(=O)NCc2cc(F)c(NS(C)(=O)=O)c(C3CC3)c2)cc1	360 nM
CC(C)(C)c1ccc(CCC(=S)NCc2ccc(NS(C)(=O)=O)c(C#N)c2)cc1	55 nM
Cc1cc(CNC(=S)CCc2ccc(C(C)(C)C)cc2)ccc1NS(C)(=O)=O	60 nM
CC(C)(C)c1ccc(CCC(=S)NCc2ccc(NS(C)(=O)=O)cc2C(F)(F)F)cc1	2400 nM
C=Cc1cc(CNC(=S)CCc2ccc(C(C)(C)C)cc2)ccc1NS(C)(=O)=O	61 nM
COC(=O)c1cc(CNC(=S)CCc2ccc(C(C)(C)C)cc2)ccc1NS(C)(=O)=O	3700 nM
Cc1cc(CNC(=O)CCc2ccc(C(C)(C)C)cc2)cc(Cl)c1NS(C)(=O)=O	100 nM

The next lines start with the values.

IC50	SMILES
1000 nM	CC(=O)c1cc(CNC(=S)CCc2ccc(C(C)(C)C)cc2)ccc1NS(C)(=O)=O
3500 nM	CC(C)(C)c1ccc(CCC(=S)NCc2ccc(NS(C)(=O)=O)cc2Cl)cc1
300 nM	CC(C)(C)c1ccc(CCC(=S)NCc2ccc(NS(C)(=O)=O)c(I)c2)cc1
80 nM	Cc1cc(CNC(=S)CCc2ccc(C(C)(C)C)cc2)cc(Cl)c1NS(C)(=O)=O
96 nM	CC(C)(C)c1ccc(CCC(=S)NCc2ccc(NS(C)(=O)=O)c(Cl)c2)cc1
620 nM	Cc1cc(CNC(=O)CCc2ccc(C(C)(C)C)cc2)cc(C)c1NS(C)(=O)=O
2900 nM	Cc1cc(CNC(=S)CCc2ccc(C(C)(C)C)cc2)cc(C)c1NS(C)(=O)=O
940 nM	CC(C)(C)c1ccc(CCC(=S)NCc2ccc(NS(C)(=O)=O)c(C(F)(F)F)c2)cc1
28 nM	CC(C)(C)c1ccc(CCC(=S)NCc2cc(F)c(NS(C)(=O)=O)c(C#N)c2)cc1
240 nM	CCc1cc(CNC(=S)CCc2ccc(C(C)(C)C)cc2)ccc1NS(C)(=O)=O
72 nM	CC(C)(C)c1ccc(CCC(=S)NCc2ccc(NS(C)(=O)=O)c([N+](=O)[O-])c2)cc1
40 nM	CC(C)(C)c1ccc(CCC(=S)NCc2ccc(NS(C)(=O)=O)c(F)c2)cc1
